Hits are enriched below; roughly 2.1% of the tested compounds scored in any of these assays.
Arbovirus inh: antivirals against arbovirus infection, primary screen, cell-based, full library, 10K replicate subset | arbovirus infection cell-based antiviral screen | inhibition, % at 10 µM | 200,000 tested, 0.37% active; in the data active = inhibition above about 30%
PKD1 kinase inh: inhibitors of human PKD1 kinase, biochemical, fluorescence polarization | AID 797, 2007 | inhibition, % (no concentration beside the values) | 200,000 tested, 0.056% active | PKD1 kinase fluorescence polarization assay; in the data active = inhibition above about 50%
INS promoter inh: inhibitors of insulin promoter-driven GFP, primary screen, imaging, TRM-6 cells, eGFP reporter, cell count; reporter expression induced with tamoxifen; inhibition, % at 2 µM; 130,000 tested, 0.9% active; AID 1273, 2008;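 active = inhibition above the mean plus 3 SD, with well images judged a real hit on visual review, cut at about 60% in these data, passing the limit was not always enough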
RBBP9 inhibitor: human RBBP9 inhibitors, primary screen, biochemical, fluorescence polarization, FP-Rh probe, HTS. 220,000 tested, 0.2% active. recombinant RBBP9. inhibition, % at 7.94 µM. Serine hydrolase RBBP9 (Homo sapiens), O75884. AID 1515, 2009;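 active = inhibition above the campaign mean of all tested compounds plus 3 SD, cut at about 14% in these data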;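 also: plate controls were DMSO wells with RBBP9 for no effect and wells lacking RBBP9 protein for full effect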
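Measured by: FP readout at 525/598 nm; material: recombinant human RBBP9; also added: Serine-hydrolase probe FP-Rh, 375 nM pre-mixing; medium: Tris buffer pH 8.0, NaCl, Pluronic; replication: one well per compound; doses: one concentration, 7.94 µM nominal, 0.794% DMSO; timing: preincubation 30 min plus labeling 45 min at 25 °C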
Ins promoter up: insulin promoter activators in MIN6 cells, imaging, high-content screening, mouse beta cells; AID 1625, 2009; 190,000 tested, 0.3% active; MIN6 insulin promoter-GFP reporter; stronger effect = higher value; z-score at 5 µM;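 active = z-score above 3 at 5 µM with at least 500 cells counted in the well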
Autophagy mod: autophagy modulators in MEF cells, primary screen, imaging, high-content, MEF GFP-LC3; MEF GFP-LC3 puncta imaging; test concentration mostly 10 µM; calls only at 10 µM (by protocol); 190,000 tested, 0.98% active; AID 463193, 2010;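 active = percentage of spot-positive cells more than 3 SD above its plate mean, without a fluorescence outlier flag or 80% toxicity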;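 also: spot-positive cell cutoff set from DMSO-treated cells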
* hit, by the source's call; i = inactive; . = not tested or not shown; + = active, no number.

SMILES	Arbovirus inh	PKD1 kinase inh	INS promoter inh	RBBP9 inhibitor	Ins promoter up	Autophagy mod
CCCN1C(=O)/C(=C/c2ccc(N3CCCC3)c(C)c2)NC1=S	-10	3	-92	-2	.	+
Cc1ccc(Oc2ncccc2CO)cc1	8	-8	-45	-5	-0.19	i
COCCCN1C(=O)c2ccc(C(=O)Nc3ccccc3OC)cc2C1=O	5	-5	-10	-10	-0.08	i
COc1ccc2c(c1)NC(c1cc(Cl)cc(Cl)c1O)c1cccn1-2 (stereo not given)	-8	-6	.	-2	-0.15	+
O=C(c1ccco1)N1c2ccccc2Sc2ccccc21	-14	-8	-3	2	-0.35	i
COC(=O)c1ccccc1N/C=C/C(=O)c1ccc(Br)cc1	63*	-2	-16	-8	0.21	i
Cc1noc(C)c1C(=O)OCC(=O)Nc1cc(Cl)ccc1Oc1ccccc1	47*	1	-77	-7	.	i
CC(=O)c1c(O)c2ccccc2n(C)c1=O	9	10	.	0	-0.27	i
CCCCSc1ncc(C(=O)OCC)c(N)n1	-7	-6	80*	-2	.	i
COc1cccc2c(=O)n(CC(=O)Nc3ccc(F)cc3)ccc12	2	-8	.	-10	0.1	i
CCOC(=O)CC(=O)CSc1nc2c(sc(=S)n2-c2ccc(OCC)cc2)c(=O)[nH]1	60*	-19	-22	-3	0.58	i
O=C(O)c1cnc2ccccc2n1	4	-1	85*	-3	0.49	i
COc1cc(NC(=O)CCC(=O)OCCCC(F)(F)C(F)(F)F)nc(OC)n1	-2	7	.	0	-0.08	i
CCCCOC(=O)Nc1ccc(C(=O)OC)cc1	3	8	.	-4	0.57	i
Cn1c(C(=O)N2CCC(C(=O)N3CCN(Cc4ccc5c(c4)OCO5)CC3)CC2)cc2sccc21	0	-21	50	6	4.7*	i
CC(=O)c1sc(NC(=O)c2ccccc2F)nc1C	-3	-8	.	4	0.2	i
C=CCn1c(SCC(=O)N2CCOCC2)nc2sc3c(c2c1=O)CCCC3	-9	5	11	1	-2.6	+
Cc1cc(OCCSc2nnc(-c3cccs3)n2C)ccc1Cl	8	1	-47	-4	0.99	i
Cc1ccc2nc(NC(=O)CCNS(=O)(=O)c3ccc(Br)s3)sc2c1	-22	0	.	-12	-0.86	+
O=C(NNC(=O)c1cccs1)c1ccc([N+](=O)[O-])cc1	35*	-5	-42	-2	1.3	i
Cn1c(C(=O)N2CCC(C(=O)N3CCOCC3)CC2)cc2sccc21	5	5	10	4	-0.34	i
C=CCn1cnc2c(c1=O)c1nc3ccccc3nc1n2/N=C/c1cc(OC)c(OC)c(OC)c1	-35	-6	0	-7	-0.59	+
Cc1ccc(C(=O)N2CCOCC2)cc1Cl	8	-3	-54	-5	0.07	i
CC(=O)c1sc2nc(CSc3nnnn3-c3ccccc3)[nH]c(=O)c2c1C	19	-1	-25	-10	0.26	i
O=C(Cc1cccs1)N1CCN=C1SCc1ccccc1F	6	-3	.	3	-0.74	+
SMILES	Arbovirus inh	PKD1 kinase inh	INS promoter inh	RBBP9 inhibitor	Ins promoter up	Autophagy mod
CCOC(=O)c1c(CC(C)C)csc1NC(=O)c1ccccc1C(=O)O	.	.	.	-7	0.19	.
COc1cccc(-c2nc(CS(=O)(=O)CC(=O)NCc3ccc(Cl)cc3)c(C)o2)c1	-6	5	.	-4	-0.72	.
Cc1ccc(N=Nc2c(C)[nH][nH]c2=O)c(C)c1	-19	1	73*	2	0.01	i
CCOc1ccc(NC(=O)c2ccccn2)cc1	-2	-11	-43	-2	-0.48	i
Nc1nc(N)c2ncc(C(=O)CCc3ccccc3)nc2n1	-5	0	.	-6	1.4	i
N#C/C(=C/c1ccc(-c2ccccc2)o1)c1nc(-c2cccs2)cs1	2	-1	-456	-10	.	+
O=C(O)c1cn(-c2ccccc2)c(=O)c2ccccc12	8	-8	70*	-1	.	i
CC1=CC(=O)C=C(C)C1=NOc1ccc([N+](=O)[O-])cc1	5	-2	100*	-1	0.07	i
Fc1ccc(NC(=S)NC2CCN(Cc3ccccc3)CC2)cc1	11	-2	-47	-5	0.08	i
Cc1nnc(NC(=O)c2sc3nc(-c4cccs4)cc(C(F)(F)F)c3c2N)s1	4	-4	-107	-8	.	+
COC(=O)CN1C(=O)C(O)(CC(=O)c2ccc(C)o2)c2ccccc21 (stereo not given)	-6	-2	53	-1	0.55	i
CCCC(=O)NC(=S)Nc1ccc(Cl)cn1	4	-4	83*	-1	1.1	i
COc1ccc(-n2c(=O)c(NC(=O)c3ccccc3)c3n(c2=S)CCCCC3)cc1	1	-7	-30	-9	-1.1	+
Cc1cc(C)c(C(=O)Nc2ccccc2)c(CC(C)(C)C(=O)O)c1	.	.	.	-4	0.65	.
CCOc1ccc(-n2c(=S)sc3c(=O)[nH]c(SCC(=O)NC(C)CC)nc32)cc1 (stereo not given)	7	4	29	-1	0.22	i
CCOC(=O)CC(=O)c1[nH]c(C)c(C(=O)OCC)c1C	-2	-4	.	-3	1.2	i
COc1ccc(-c2n(CC(=O)OC3CC(C)CCC3C(C)C)c3ccccc3[n+]2C)cc1 (stereo not given)	-31	1	-100	2	.	+
CCn1c(C(=O)Nc2ccsc2C(=O)OC)cc2sc(Cl)cc21	15	-5	.	0	-0.96	+
O=C(Nc1ccc(F)cc1F)Nc1ccccc1C(=O)NCCN1CCNC1=O	.	.	.	-6	-0.37	.
Cc1[nH]c2ccccc2c1Cc1nnc(SCC(N)=O)o1	3	-5	-110	7	4.8*	i
O=C(CN1C(=O)NC2(CCCCC2)C1=O)Nc1ccccc1Cl	9	-6	0	-9	0.14	i
COC(=O)/C(C#N)=C1/C=Cc2ccccc2N1C	2	3	81*	4	.	i
CCOc1ccc(C(=O)N2CCCC(c3nc(-c4cccs4)no3)C2)cc1 (stereo not given)	.	.	.	5	-0.04	.
